Measured values collected from several papers.
Protocols differ between the studies behind these lines. Values after ≈ are worked out from the molar mass of the structure shown.

| SMILES | tested on | test | system | conditions | endpoint | value |
| --- | --- | --- | --- | --- | --- | --- |
| CC(C)(C#Cc1ccc(-c2ccc(Cl)c3c(NS(C)(=O)=O)nn(CC(F)(F)F)c23)c([C@H](Cc2cc(F)cc(F)c2)NC(=O)Cn2nc(C(F)(F)F)c3c2C(F)(F)[C@@H]2C[C@H]32)n1)S(C)(=O)=O | Human immunodeficiency virus 1 | viral replication, inhibitor |  |  | EC50 | 0.00019 µM |
| CCOC(=O)c1c(NCCO)c2c([nH]c1=O)CCC2 | Human immunodeficiency virus 1 | viral replication, inhibitor | IIIB | 72 h | EC50 | > 100 µM |
| [NH2][Pt]([NH2])([Cl])[Cl] | HCC4006 | cell growth or viability, MTT |  | 48 h | IC50 | 182 µM |
| O=c1[nH]ncc(NN=Cc2cn(-c3ccccc3)nc2-c2cc3ccccc3oc2=O)c1Cl | CCRF-CEM | cell growth or viability |  | 48 h | CC50 | 36.2 µM |
| CC(C)(C#Cc1ccc(-c2ccc(Cl)c3c(NS(C)(=O)=O)nn(CC(F)(F)F)c23)c([C@@H](CC2CC2)NC(=O)Cn2nc(C(F)(F)F)c3c2C(F)(F)[C@@H]2C[C@H]32)n1)S(C)(=O)=O | Human immunodeficiency virus 1 | viral replication, inhibitor |  |  | EC50 | 0.0038 µM |
| CCCNc1c2c([nH]c(=O)c1C(=O)OCC)CCC2 | Human immunodeficiency virus 1 | viral replication, inhibitor | IIIB | 72 h | EC50 | 30.6 µM |
| NNC(=O)c1ccncc1 | Mycobacterium marinum | microbial growth |  |  | MIC90 | 40 µM (≈ 5.49 µg/mL) |
| CC(C)(C#Cc1ccc(-c2ccc(Cl)c3c(NS(C)(=O)=O)nn(CC(F)(F)F)c23)c([C@@H](CC2CCCC2)NC(=O)Cn2nc(C(F)(F)F)c3c2C(F)(F)[C@H]2C[C@@H]32)n1)S(C)(=O)=O | Human immunodeficiency virus 1 | viral replication, inhibitor |  |  | EC50 | 0.0123 µM |
| C=CCCCNc1c2c([nH]c(=O)c1C(=O)OCC)CCC2 | Human immunodeficiency virus 1 | viral replication, inhibitor | IIIB | 72 h | EC50 | 45.4 µM |
| CO[C@H]1/C=C/O[C@@]2(C)Oc3c(C)c(O)c4c(O)c(c(/C=N/N5CCN(C)CC5)c(O)c4c3C2=O)NC(=O)/C(C)=C\C=C\[C@H](C)[C@H](O)[C@@H](C)[C@@H](O)[C@@H](C)[C@H](OC(C)=O)[C@@H]1C | Mycobacterium marinum | microbial growth |  |  | MIC90 | 10 µM (≈ 8.23 µg/mL) |
| CC(=O)ON=C1C=CC(=C(C#N)c2ccccc2)C=C1 | HDF-1 | cell growth or viability, MTT |  | 72 h | IC50 | 24 µg/mL |
| CCOC(=O)c1c(NCCCCN)c2c([nH]c1=O)CCC2 | Human immunodeficiency virus 1 | viral replication, inhibitor | IIIB | 72 h | EC50 | > 100 µM |
| Cc1nc(Nc2ncc(C(=O)Nc3c(C)cccc3Cl)s2)cc(N2CC[C@H](O)C2)n1 | SU-DHL-5 | cell growth or viability, ATP luminescence |  | 10 µM, 72 h | inhibition | 98% |
